The source made the active and inactive calls. The rule behind the calls is not given here.
Columns and labels:
Mus musculus = experiment: Antiobesity activity in high fat diet-induced obese Ptpn2fl/fl null C57BL/6 mouse assessed as hypophagia at 100 ug/kg, ip for 10 consecutive days; assay type: functional, organism-based
[1] = molecular target: T1, Tyrosine-protein phosphatase non-receptor type 2 (Homo sapiens) (UniProt P17706); experiment: Inhibition of human N-terminal His6-tagged TCPTP catalytic domain (1 to 336 residues) expressed in Escherichia coli strain Rosetta2 (DE3) up to 500 uM using pNPP as substrate preincubated for 10 mins followed by substrate addition and measured after 10 mins by […]
T1 sequence (whole entry): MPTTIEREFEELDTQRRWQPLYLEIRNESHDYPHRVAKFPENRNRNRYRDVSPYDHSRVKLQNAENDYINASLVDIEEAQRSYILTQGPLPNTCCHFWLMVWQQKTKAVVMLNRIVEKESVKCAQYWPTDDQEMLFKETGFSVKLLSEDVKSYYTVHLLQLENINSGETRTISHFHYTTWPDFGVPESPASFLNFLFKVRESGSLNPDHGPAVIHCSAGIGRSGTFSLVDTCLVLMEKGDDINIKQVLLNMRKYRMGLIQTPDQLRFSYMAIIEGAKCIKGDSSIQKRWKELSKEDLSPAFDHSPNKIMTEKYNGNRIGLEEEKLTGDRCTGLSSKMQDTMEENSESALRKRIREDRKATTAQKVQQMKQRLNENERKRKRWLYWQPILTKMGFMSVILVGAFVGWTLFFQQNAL

[2] = molecular target: T2, Tyrosine-protein phosphatase non-receptor type 1 (Homo sapiens, UniProt P18031); experiment: Binding affinity to human N-terminal His6-tagged PTP1B catalytic domain (1 to 298 residues) expressed in Escherichia coli strain Rosetta2 (DE3) by switch sense technology based assay
T2 sequence (P18031 whole entry): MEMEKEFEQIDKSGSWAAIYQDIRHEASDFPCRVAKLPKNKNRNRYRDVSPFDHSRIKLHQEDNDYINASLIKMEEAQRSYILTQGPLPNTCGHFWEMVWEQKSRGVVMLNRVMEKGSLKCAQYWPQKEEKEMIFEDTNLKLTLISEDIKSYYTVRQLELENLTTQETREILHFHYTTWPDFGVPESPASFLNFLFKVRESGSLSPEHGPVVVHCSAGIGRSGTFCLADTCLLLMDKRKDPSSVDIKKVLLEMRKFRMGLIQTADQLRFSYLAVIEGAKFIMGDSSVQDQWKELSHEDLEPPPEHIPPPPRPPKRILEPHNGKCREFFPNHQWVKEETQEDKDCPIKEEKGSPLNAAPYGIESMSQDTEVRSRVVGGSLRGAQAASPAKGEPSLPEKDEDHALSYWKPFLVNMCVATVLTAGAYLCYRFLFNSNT
How it was run: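 switchSENSE, fluorescence proximity mode: PTP1B1−298 immobilized on chip, analyte injected at increasing concentrations up to 100 μM at 100 μL/min in PE40 buffer (10 mM phosphate pH 7.4, 40 mM NaCl, 50 μM EGTA/EDTA, 0.05% Tween 20). Buffer rinse for dissociation, recorded at the three highest concentrations; kon, koff, KD fitted.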

[3] = molecular target: T1, Tyrosine-protein phosphatase non-receptor type 2 (Homo sapiens); experiment: Inhibition of human N-terminal His6-tagged TCPTP catalytic domain (1 to 336 residues) expressed in Escherichia coli strain Rosetta2 (DE3) using DiFMUP as substrate preincubated for 10 mins followed by substrate addition and measured after 10 mins in presence of 0.05% Tween20 by fluorescence assay
How it was run: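 DiFMUP IC50 assay (1 nM enzyme, 10 min preincubation, substrate at Km, 37 °C, ex 358/em 455 nm), repeated as an aggregation check under three altered conditions: 10-fold enzyme (10 nM), 0.05% Tween 20, or 0.1 mg/mL BSA in buffer.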

[4] = molecular target: T3, Receptor-type tyrosine-protein phosphatase eta (Homo sapiens, UniProt Q12913); experiment: Inhibition of human PTPRJ (1019 to 1311 residues) expressed in Escherichia coli strain BL21(DE3) using DiFMUP as substrate preincubated for 10 mins followed by substrate addition and measured after 10 mins by fluorescence assay
T3 sequence (Q12913 whole entry): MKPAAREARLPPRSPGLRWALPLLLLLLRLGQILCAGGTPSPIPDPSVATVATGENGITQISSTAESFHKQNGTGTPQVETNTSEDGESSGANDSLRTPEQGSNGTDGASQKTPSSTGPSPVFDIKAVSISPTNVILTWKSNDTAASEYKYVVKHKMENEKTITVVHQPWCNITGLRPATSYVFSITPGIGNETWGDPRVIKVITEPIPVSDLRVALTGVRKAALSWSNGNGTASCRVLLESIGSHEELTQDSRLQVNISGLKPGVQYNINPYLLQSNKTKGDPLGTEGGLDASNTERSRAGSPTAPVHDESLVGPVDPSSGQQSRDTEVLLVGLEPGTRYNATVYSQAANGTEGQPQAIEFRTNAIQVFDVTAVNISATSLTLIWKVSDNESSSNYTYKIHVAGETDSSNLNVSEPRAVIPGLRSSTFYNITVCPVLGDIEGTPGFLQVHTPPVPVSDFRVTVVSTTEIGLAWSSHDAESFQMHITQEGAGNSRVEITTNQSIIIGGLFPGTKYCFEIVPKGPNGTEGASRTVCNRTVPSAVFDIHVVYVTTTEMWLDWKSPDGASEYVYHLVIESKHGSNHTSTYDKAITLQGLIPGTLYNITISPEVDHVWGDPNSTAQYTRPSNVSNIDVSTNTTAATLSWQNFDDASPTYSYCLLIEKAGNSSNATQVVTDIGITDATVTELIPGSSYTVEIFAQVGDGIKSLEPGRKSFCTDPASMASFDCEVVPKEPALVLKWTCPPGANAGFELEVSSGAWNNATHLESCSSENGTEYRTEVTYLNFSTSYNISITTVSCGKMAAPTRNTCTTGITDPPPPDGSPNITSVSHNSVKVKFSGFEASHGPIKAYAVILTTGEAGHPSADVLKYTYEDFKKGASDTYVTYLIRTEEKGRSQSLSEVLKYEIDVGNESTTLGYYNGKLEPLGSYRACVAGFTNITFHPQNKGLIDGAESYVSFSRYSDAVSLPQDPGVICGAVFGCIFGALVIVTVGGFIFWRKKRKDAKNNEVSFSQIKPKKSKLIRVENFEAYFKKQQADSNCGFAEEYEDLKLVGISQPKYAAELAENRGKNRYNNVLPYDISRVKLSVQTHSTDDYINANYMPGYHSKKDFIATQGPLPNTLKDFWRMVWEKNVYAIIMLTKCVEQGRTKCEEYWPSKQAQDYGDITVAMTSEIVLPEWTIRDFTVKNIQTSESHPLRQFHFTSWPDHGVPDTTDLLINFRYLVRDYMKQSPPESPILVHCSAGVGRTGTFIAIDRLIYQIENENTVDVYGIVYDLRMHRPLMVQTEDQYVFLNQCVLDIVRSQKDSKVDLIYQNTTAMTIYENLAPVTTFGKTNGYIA
How it was run: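 Selectivity panel on enzymes expressed in E. coli BL21(DE3), purified by nickel affinity then size exclusion. DiFMUP fluorescence assay run as for PTP1B/TCPTP, with per-enzyme conditions in a supplementary table; nonlinear regression for IC50; three independent experiments.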

In the case of `CC1=C(O)C(=O)C=C2C1=CC=C1[C@@]2(C)CC[C@@]2(C)[C@@H]3C[C@](C)(C(=O)O)CC[C@]3(C)CC[C@]12C` [CELASTROL], the inhibition (Mus musculus) is reported as “Active”, the inhibition [1] is reported as “Active” and the Kd [2] is reported as 6.08 µM. For the same compound, the inhibition [3] was “Active” and the IC50 [4] was 111 µM.

Reference: ChEMBL document CHEMBL4371044, “Celastrol Promotes Weight Loss in Diet-Induced Obesity by Inhibiting the Protein Tyrosine Phosphatases PTP1B and TCPTP in the Hypothalamus” (J Med Chem, 2018)
